Measurements of several laboratories.
Target: Ribosomal protein S6 kinase beta-1 (RPS6KB1, Homo sapiens, UniProt P23443)
Effect on: enzyme activity
Action: inhibitor

Cc1[nH]c(/C=C2\C(=O)Nc3ccc(F)cc32)c(C)c1C(=O)N[C@H]1CCN(C(=O)N(C)C)C1
remaining activity (1 µM): 52%

O=C(Nc1cnn(-c2csc(C(=O)NC3COC3)c2)c1)Nc1c(F)cccc1Cl
remaining activity (5 µM): 97.7%

Cc1cnc(NC2CCOCC2)nc1-n1cnc(C(=O)NC(CN)c2cc(F)cc(Cl)c2)c1 (stereo not drawn)
remaining activity (radiometric; 1 µM): 71%

Cn1c(=O)n(-c2ccc(C(C)(C)C#N)cc2)c2c3cc(-c4cnc5ccccc5c4)ccc3ncc21
remaining activity (10 µM): 109%

CC(C)(C)C(=O)c1sc(NC2CCCCC2)nc1N
remaining activity (10 µM): 86%

COc1cc(Nc2cnc(C#N)c(O[C@H](C)CN(C)C)n2)ncc1-c1cnn(C)c1
remaining activity (radiometric; 10 µM): 85%

Cc1sc(C(=O)NC2COC2)cc1-n1cc(NC(=O)Nc2c(F)cccc2Cl)cn1
remaining activity (10 µM): 92.1%

FC(F)c1nc2ccccc2n1-c1nc(N2CCOCC2)nc(N2CCOCC2)n1
remaining activity (10 µM): 98%

Nc1nc(Nc2ccccc2)sc1C(=O)c1c(F)cccc1F
remaining activity (10 µM): 57%

CCN(CC)CCNC(=O)c1c(C)[nH]c(/C=C2\C(=O)Nc3ccc(F)cc32)c1C
remaining activity (1 µM): 31%

CC(C)(C)c1nc(-c2cccc(NS(=O)(=O)c3c(F)cccc3F)c2F)c(-c2ccnc(N)n2)s1
remaining activity (radiometric; 1 µM): 75%

O=S(=O)(Nc1cc(Sc2ncn[nH]2)c(O)c2ccccc12)c1ccc(-c2ccccc2)cc1
remaining activity (1 µM): ≥ 75%
